Our source for the protection from cytokine-induced ATP loss values is PubChem BioAssay AID488910 (Broad Institute, 2010).

The campaign covered roughly 20,000 compounds. About 25 (0.1%) were called active. This is one part of a sample in which actives are shown more often than they occur. Unmarked numbers belong to inactive results.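 The calls were made as follows: active = mean replicate protection from cytokine-induced ATP loss at least 50% and at least 75% of replicates each reaching 50%; inconclusive = meets only one of the two criteria, mean or replicate share; inactive = fails both the mean and replicate share criteria.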

A short description of the experiment: protection of INS-1E cells from cytokine death, primary screen, ATP luminescence, single point (AID 488910). As to conditions: INS-1E cytokine-induced death, 48 h, at 10 µM, stronger effect = higher value, normalised: neutral wells 0, positive control 100. A digest of the protocol: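 Assay system: INS-1E rat insulinoma cells. Amount: 8000 cells per well. Medium: phenol-red-free RPMI with 5% fetal bovine serum. Reagent: IL-1β, TNF-α and IFN-γ cytokine mix. Doses: one compound concentration, pin transfer. Schedule: 48 h co-treatment, 10 min post-lysis read. Detection: CellTiter-Glo luminescence measuring cellular ATP.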
As to `C[C@@H]1CN([C@@H](C)CO)C(=O)c2cc(NC(=O)Nc3cccc4ccccc34)ccc2O[C@@H]1CN(C)C(=O)Nc1cccc2ccccc12`, the protection from cytokine-induced ATP loss was -6.66%. Consider `C[C@@H]1CN([C@H](C)CO)C(=O)Cc2cc(NS(=O)(=O)c3cn(C)cn3)ccc2O[C@@H]1CN(C)C(=O)Nc1ccccc1`, for which the protection from cytokine-induced ATP loss is 10.7%. With `C[C@@H]1CCCCO[C@H](CN(C)CC2CC2)[C@@H](C)CN([C@H](C)CO)C(=O)c2cc(NC(=O)Cc3ccccc3)ccc2O1` the figure was -0.194%; with `C[C@@H]1CN([C@@H](C)CO)C(=O)c2cccc(NC(=O)Nc3ccccc3)c2O[C@H]1CN(C)Cc1ccccc1`, -11.7%. In the case of `C[C@@H]1CN([C@@H](C)CO)C(=O)c2cc(NS(=O)(=O)c3cccs3)ccc2O[C@@H]1CN(C)S(=O)(=O)c1ccc(F)cc1`, the protection from cytokine-induced ATP loss was -0.641%. Take `CNC[C@@H]1Oc2ccc(NS(=O)(=O)c3c(C)noc3C)cc2CC(=O)N([C@@H](C)CO)C[C@@H]1C`: the protection from cytokine-induced ATP loss is 0.843%. Take `Cc1ccc(S(=O)(=O)Nc2ccc3c(c2)C(=O)N([C@H](C)CO)C[C@H](C)[C@H](CN(C)Cc2ccc(C(=O)Nc4ccccc4N)cc2)OCCCC[C@@H](C)O3)cc1`: the protection from cytokine-induced ATP loss is 1.83%. For `C[C@@H]1CN([C@H](C)CO)C(=O)c2cc(NC(=O)CCCCCC(=O)Nc3ccccc3N)ccc2O[C@@H]1CN(C)Cc1ccncc1`, the protection from cytokine-induced ATP loss is 6.45%. Take `COc1ccc(NC(=O)N(C)C[C@H]2Oc3c(NC(=O)Nc4cccc5ccccc45)cccc3C(=O)N([C@H](C)CO)C[C@@H]2C)cc1`: the protection from cytokine-induced ATP loss is -0.252%.

`Cc1ccc(S(=O)(=O)Nc2ccc3c(c2)C(=O)N([C@@H](C)CO)C[C@@H](C)[C@H](CN(C)Cc2ccc(C(=O)O)cc2)O3)cc1`: the protection from cytokine-induced ATP loss was 3.07%.

`C[C@@H]1CN([C@@H](C)CO)C(=O)c2cccc(NC(=O)Nc3ccc(F)cc3)c2O[C@@H]1CN(C)C(=O)Nc1ccccc1`: the protection from cytokine-induced ATP loss was 7.56%. In the case of `COc1cc(Br)cc(/C=N/NC(=O)c2ccccn2)c1O`, the protection from cytokine-induced ATP loss is -83.9%. Take `C[C@@H]1CN([C@H](C)CO)C(=O)c2cccc(NC(=O)Nc3ccc4c(c3)OCO4)c2O[C@@H]1CN(C)Cc1ccccc1`: the protection from cytokine-induced ATP loss is -9.92%. On to `C[C@@H]1CN([C@@H](C)CO)C(=O)c2cccc(NS(=O)(=O)c3cccs3)c2O[C@@H]1CN(C)CC1CC1`, for which the protection from cytokine-induced ATP loss is -3.04%. As for `C[C@@H]1CN([C@@H](C)CO)C(=O)c2cccc(NS(=O)(=O)c3ccc(Cl)cc3)c2O[C@@H]1CN(C)Cc1ccccc1`, the protection from cytokine-induced ATP loss was -3.08%. With `C[C@H](CO)N1C[C@H](C)[C@H](CN(C)Cc2ccncc2)Oc2ccc(NC(=O)C3CCCCC3)cc2CC1=O` the figure was -9.96%. Then `Cc1ccc(S(=O)(=O)Nc2ccc3c(c2)C(=O)N([C@@H](C)CO)C[C@@H](C)[C@H](CN(C)CC2CC2)O3)cc1`, with -3.86%; and `C[C@H]1CN([C@@H](C)CO)C(=O)c2cc(NS(=O)(=O)c3cccs3)ccc2O[C@@H]1CN(C)C(=O)Nc1ccccc1`, with 10.2%.

Consider `CC(C)NC(=O)Nc1cccc2c1O[C@H](CN(C)S(=O)(=O)c1cccs1)[C@@H](C)CN([C@H](C)CO)C2=O`, for which the protection from cytokine-induced ATP loss was 5.81%. Turning to `Cc1cccc(CN(C)C[C@H]2OCc3cn(nn3)CCCC(=O)N([C@@H](C)CO)C[C@H]2C)c1`, the protection from cytokine-induced ATP loss is -2.7%. As to `COc1ccc(S(=O)(=O)Nc2ccc3c(c2)CC(=O)N([C@@H](C)CO)C[C@@H](C)[C@@H](CN(C)C(=O)Nc2c(C)noc2C)O3)cc1`, the protection from cytokine-induced ATP loss was 9.17%. In the case of `COc1ccc(NC(=O)Nc2ccc3c(c2)C(=O)N([C@H](C)CO)C[C@H](C)[C@@H](CN(C)C(=O)NC2CCCCC2)OCCCC[C@@H](C)O3)cc1`, the protection from cytokine-induced ATP loss was 14.1%. With `COc1ccc(NC(=O)N(C)C[C@@H]2Oc3c(NC(=O)C4CCOCC4)cccc3C(=O)N([C@H](C)CO)C[C@@H]2C)cc1`, the protection from cytokine-induced ATP loss is 5.6%.

For `COc1ccc(NC(=O)N(C)C[C@H]2Oc3ccc(NC(=O)Cc4cn(C)c5ccccc45)cc3CC(=O)N([C@@H](C)CO)C[C@H]2C)cc1`, the protection from cytokine-induced ATP loss was 13.3%. For `COc1ccc(NC(=O)Nc2ccc3c(c2)CC(=O)N([C@@H](C)CO)C[C@H](C)[C@@H](CN(C)S(=O)(=O)c2cn(C)cn2)O3)cc1`, the protection from cytokine-induced ATP loss is 14.9%. With `C[C@H](CO)N1C[C@H](C)[C@H](CN(C)CC2CC2)Oc2ccc(NC(=O)CCN3CCOCC3)cc2C1=O` the figure was -6.34%; with `C[C@@H]1CN([C@H](C)CO)C(=O)c2cc(NS(=O)(=O)c3cn(C)cn3)ccc2O[C@H]1CN(C)S(=O)(=O)c1ccc(Cl)cc1`, 0.346%.

For `COC(=O)CCCCCCC(=O)N/N=C/c1c(OC)cc(O)cc1OC`, the protection from cytokine-induced ATP loss is 3.27%. For `C[C@@H]1CN([C@@H](C)CO)C(=O)c2cc(NS(=O)(=O)c3ccc(F)cc3)ccc2O[C@@H]1CN(C)C(=O)NC1CCCCC1`, the protection from cytokine-induced ATP loss was -2.78%. With `C[C@@H]1CN([C@H](C)CO)C(=O)Cc2cc(NC(=O)Nc3ccc(C(F)(F)F)cc3)ccc2O[C@@H]1CN(C)S(=O)(=O)c1ccccc1` the figure was -5.63%; with `C[C@H]1CN([C@@H](C)CO)C(=O)c2cccc(NC(=O)Nc3ccc(F)cc3)c2O[C@H]1CN(C)S(=O)(=O)c1cn(C)cn1`, 5.6%; with `O=C(N/N=C/c1c[nH]c2ccccc12)c1ccccc1O`, -18.7%. Take `C[C@@H]1CCCCO[C@H](CN(C)S(=O)(=O)c2ccccc2)[C@@H](C)CN([C@H](C)CO)C(=O)c2cc(NC(=O)Nc3ccc(F)cc3)ccc2O1`: the protection from cytokine-induced ATP loss is -6.46%. With `Cc1ccc(S(=O)(=O)N(C)C[C@@H]2Oc3ccc(NC(=O)Nc4ccc5c(c4)OCO5)cc3C(=O)N([C@@H](C)CO)C[C@@H]2C)cc1`, the protection from cytokine-induced ATP loss was 20.1%. With `C[C@H](CO)N1C[C@H](C)[C@H](CN(C)Cc2ccc(Oc3ccccc3)cc2)Oc2c(NC(=O)CCCCCC(=O)Nc3ccccc3N)cccc2C1=O`, the protection from cytokine-induced ATP loss is -9.83%. As for `C[C@@H]1CN([C@@H](C)CO)C(=O)c2cc(NC(=O)CCN3CCOCC3)ccc2O[C@H]1CN(C)C(=O)NC1CCCCC1`, the protection from cytokine-induced ATP loss is 5.18%.
